Measured values reported in ChEMBL document CHEMBL4477216, “Discovery and Optimization of Small Molecule Splicing Modifiers of Survival Motor Neuron 2 as a Treatment for Spinal Muscular Atrophy” (J Med Chem, 2016).

Columns and labels:
[1] = Apparent permeability in human Caco2 cells; format: ADME, cell-based; conditions: Caco-2
Summary of the method: (§1)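 Bidirectional permeability was measured across a Caco-2 cell monolayer. Papp was reported, and efflux was expressed as the B-A/A-B ratio.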

[2] = Efflux ratio of apparent permeability from basolateral to apical over apical to basolateral side in human Caco2 cells; format: ADME, cell-based; conditions: Caco-2; summary of the method: as §1
[3] = Protein binding in human plasma; format: ADME, cell-free; conditions: read-out: PPB (converted)
[4] = AUC (0 to 6 hrs) in Sprague-Dawley rat at 10 mg/kg, po; format: ADME, organism-based; set-up: dose 10 mg/kg, time < 6 hr, route oral; conditions: in vivo
Summary of the method: (§2)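 Male Sprague-Dawley rats got a single oral 10 mg/kg dose as a suspension in 0.5% hydroxypropyl methylcellulose with 0.1% Tween-80. Plasma was sampled at several time points up to 6 h post dose to give AUC0-6h. Total brain concentration was taken at 6 h to give the brain/plasma ratio.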

[5] = Ratio of drug level in brain to plasma of Sprague-Dawley rat at 10 mg/kg, po measured at 6 hrs; format: ADME, organism-based; conditions: brain and plasma, read-out: BPR; summary of the method: as §2
[6] = AUC (0 to 24 hrs) in FVB.Cg-Tg(SMN2 delta 7 exon)4299Ahmb Tg(SMN2)89Ahmb Smn1tm1Msd/J mouse at 10 mg/kg, ip; format: ADME, organism-based; set-up: dose 10 mg/kg, time < 24 hr, route intraperitoneal; conditions: in vivo
Summary of the method: (§3)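 Single 10 mg/kg IP dose given on postnatal day 9 to neonatal mice. Vehicle was 100% DMSO solution (2.5 mL/kg). Plasma and brain drug levels were measured, giving plasma AUC0-24h and the brain/plasma ratio.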

[7] = Ratio of drug level in brain to plasma of FVB.Cg-Tg(SMN2 delta 7 exon)4299Ahmb Tg(SMN2)89Ahmb Smn1tm1Msd/J mouse at 10 mg/kg, ip; format: ADME, organism-based; conditions: brain and plasma, read-out: BPR; summary of the method: as §3
[8] = tested on: Mus musculus; experiment: In vivo inhibition of mRNA splicing of human SMN2 exon 7 in FVB.Cg-Tg(SMN2 delta 7 exon)4299Ahmb Tg(SMN2)89Ahmb Smn1tm1Msd/J mouse assessed as median survival time at 1 mg/kg/day, ip administered on postnatal day 3 to day 23 (reference value: 14 days); format: functional
[9] = tested on: Mus musculus; experiment: In vivo inhibition of mRNA splicing of human SMN2 exon 7 in FVB.Cg-Tg(SMN2 delta 7 exon)4299Ahmb Tg(SMN2)89Ahmb Smn1tm1Msd/J mouse assessed as increase in SMN protein level in brain administered as ip qd on postnatal day 3 to day 9 by HTRF assay; format: functional, organism-based
Summary of the method: (§4)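 Homozygous Δ7 SMA mice were dosed IP once daily from PND3 to PND9 with compound or vehicle (100% DMSO solution, 2.5 mL/kg). Brain, spinal cord and quadriceps were homogenized in RIPA buffer with protease inhibitors. SMN was read by HTRF (anti-SMN d2 and Kryptate antibodies, overnight rt, 665/620 nm) and normalized to BCA total protein. Values are % change versus vehicle ±SD; 5-11 mice per group.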

[10] = tested on: Mus musculus; experiment: In vivo inhibition of mRNA splicing of human SMN2 exon 7 in FVB.Cg-Tg(SMN2 delta 7 exon)4299Ahmb Tg(SMN2)89Ahmb Smn1tm1Msd/J mouse assessed as increase in SMN protein level in spinal cord administered as ip qd on postnatal day 3 to day 9 by HTRF assay; format: functional, organism-based; summary of the method: as §4
[11] = tested on: Mus musculus; experiment: In vivo inhibition of mRNA splicing of human SMN2 exon 7 in FVB.Cg-Tg(SMN2 delta 7 exon)4299Ahmb Tg(SMN2)89Ahmb Smn1tm1Msd/J mouse assessed as increase in SMN protein level in quadriceps administered as ip qd on postnatal day 3 to day 9 by HTRF assay; format: functional, organism-based; summary of the method: as §4
[12] = tested on: Mus musculus; experiment: In vivo inhibition of mRNA splicing of human SMN2 exon 7 in po dosed FVB.Cg-Tg(SMN2 delta 7 exon)4299Ahmb Tg(SMN2)89Ahmb Smn1tm1Msd/J mouse assessed as increase in survival time administered as bid on postnatal day 24; format: functional, organism-based
Summary of the method: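 Δ7 SMA mice were dosed IP once daily from PND3 to PND23 with compound or vehicle in DMSO (2.5 mL/kg). From PND24 dosing was oral, twice daily, in 0.5% HPMC/0.1% Tween-80 at a higher daily dose. Survivors were counted daily to give median survival time and the fraction alive at study end.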

[13] = tested on: Mus musculus; experiment: In vivo inhibition of mRNA splicing of human SMN2 exon 7 in FVB.Cg-Tg(SMN2 delta 7 exon)4299Ahmb Tg(SMN2)89Ahmb Smn1tm1Msd/J mouse assessed as increase in SMN protein level in brain at 0.1 mg/kg, ip qd administered on postnatal day 3 to day 9 by HTRF assay relative to control; format: functional; set-up: scale not given: the % may be the effect or the level left; summary of the method: as §4
[14] = tested on: Mus musculus; experiment: In vivo inhibition of mRNA splicing of human SMN2 exon 7 in FVB.Cg-Tg(SMN2 delta 7 exon)4299Ahmb Tg(SMN2)89Ahmb Smn1tm1Msd/J mouse assessed as increase in SMN protein level in brain at 0.3 mg/kg, ip qd administered on postnatal day 3 to day 9 by HTRF assay relative to control; format: functional; set-up: scale not given: the % may be the effect or the level left; summary of the method: as §4
[15] = tested on: Mus musculus; experiment: In vivo inhibition of mRNA splicing of human SMN2 exon 7 in FVB.Cg-Tg(SMN2 delta 7 exon)4299Ahmb Tg(SMN2)89Ahmb Smn1tm1Msd/J mouse assessed as increase in SMN protein level in spinal cord at 0.1 mg/kg, ip qd administered on postnatal day 3 to day 9 by HTRF assay relative to control; format: functional; set-up: scale not given: the % may be the effect or the level left; summary of the method: as §4
[16] = tested on: Mus musculus; experiment: In vivo inhibition of mRNA splicing of human SMN2 exon 7 in FVB.Cg-Tg(SMN2 delta 7 exon)4299Ahmb Tg(SMN2)89Ahmb Smn1tm1Msd/J mouse assessed as increase in SMN protein level in spinal cord at 0.3 mg/kg, ip qd administered on postnatal day 3 to day 9 by HTRF assay relative to control; format: functional; set-up: scale not given: the % may be the effect or the level left; summary of the method: as §4
[17] = tested on: Mus musculus; experiment: In vivo inhibition of mRNA splicing of human SMN2 exon 7 in FVB.Cg-Tg(SMN2 delta 7 exon)4299Ahmb Tg(SMN2)89Ahmb Smn1tm1Msd/J mouse assessed as increase in SMN protein level in spinal cord at 3 mg/kg, ip qd administered on postnatal day 3 to day 9 by HTRF assay relative to control; format: functional; set-up: scale not given: the % may be the effect or the level left; summary of the method: as §4
[18] = tested on: Mus musculus; experiment: In vivo inhibition of mRNA splicing of human SMN2 exon 7 in FVB.Cg-Tg(SMN2 delta 7 exon)4299Ahmb Tg(SMN2)89Ahmb Smn1tm1Msd/J mouse assessed as increase in SMN protein level in quadriceps at 0.1 mg/kg, ip qd administered on postnatal day 3 to day 9 by HTRF assay relative to control; format: functional; set-up: scale not given: the % may be the effect or the level left; summary of the method: as §4
[19] = tested on: Mus musculus; experiment: In vivo inhibition of mRNA splicing of human SMN2 exon 7 in FVB.Cg-Tg(SMN2 delta 7 exon)4299Ahmb Tg(SMN2)89Ahmb Smn1tm1Msd/J mouse assessed as increase in SMN protein level in quadriceps at 0.3 mg/kg, ip qd administered on postnatal day 3 to day 9 by HTRF assay relative to control; format: functional; set-up: scale not given: the % may be the effect or the level left; summary of the method: as §4
[20] = tested on: Mus musculus; experiment: In vivo inhibition of mRNA splicing of human SMN2 exon 7 in ip dosed FVB.Cg-Tg(SMN2 delta 7 exon)4299Ahmb Tg(SMN2)89Ahmb Smn1tm1Msd/J mouse assessed as increase in survival time administered as qd on postnatal day 3 to 23

Structure (SMILES)	Papp [1] [×10⁻⁶ cm/s]	efflux ratio [2]	fraction unbound [3]	AUC(0-t) at 6 h [4] [ng·h/mL]	Kp at 6 h [5]	AUC(0-t) at 24 h [6] [ng·h/mL]	Kp [7]	MST [8] [days]	Activity [9]	Activity [10]	Activity [11]	Activity [12]	Activity [13] [%]	Activity [14] [%]	Activity [15] [%]	Activity [16] [%]	Activity [17] [%]	Activity [18] [%]	Activity [19] [%]	Activity [20]
Cc1cn2nc(-c3cc(=O)n4cc(N5CCN(C)CC5)ccc4n3)cc2c(C)n1	7.5	1.7	0.2	2100	1.6	6900	2.9	45	Dose-dependent effect	Dose-dependent effect	Dose-dependent effect	Dose-dependent effect	43	61	26	67	189	6	33	Dose-dependent effect
Cc1cn2cc(-c3cc4ccc(N5CCN(C)CC5)cc4c(=O)o3)nc2c(C)n1	1.2	1.3	0.07	790	11	5000	17		Dose-dependent effect	Dose-dependent effect	Dose-dependent effect	Dose-dependent effect	66	114	35	98	284	14	83	Dose-dependent effect
CCN1CCN(c2ccc3cc(-c4cn5cc(C)nc(C)c5n4)c(=O)oc3c2)C[C@@H]1C	1.2	1.9	0.04	1100	19	3600	18	>150	Dose-dependent effect	Dose-dependent effect	Dose-dependent effect	Dose-dependent effect	115	194	92	164		154	147	Dose-dependent effect
